{"source": "ChEMBL document CHEMBL3425469", "about": "“Discovery of imidazo[2,1-b]thiazole HCV NS4B inhibitors exhibiting synergistic effect with other direct-acting antiviral agents” (J Med Chem, 2015)", "key": {"Hepatitis C virus [1]": {"tested_on": "Hepatitis C virus", "assay": "Antiviral activity against Hepatitis C virus genotype 1b Con 1 infected in human HuH7 cells at 40 nM after 72 hrs by luciferase assay in presence of 140 nM sofobuvir", "type": "functional, Hepacivirus hominis, Huh-7", "how_it_was_run": "(§1)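 Huh-7 cells stably carrying a GT1b Con1 bicistronic luciferase replicon, seeded at 8000 cells/well. The test compound and the partner DAA are dosed orthogonally at various concentrations, final 0.5% DMSO, then incubated 72 h at 37°C. Bright-Glo luciferase read-out gives replicon inhibition as % of untreated control. Cytotoxicity is checked in parallel by CellTiter-Fluor. CI and DRI are derived by the Chou–Talalay median-effect method.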"}, "Hepatitis C virus [2]": {"tested_on": "Hepatitis C virus", "assay": "Antiviral activity against Hepatitis C virus genotype 1b Con 1 infected in human HuH7 cells at 2.5 nM after 72 hrs by luciferase assay in presence of 20 uM clemizole", "type": "functional, Hepacivirus hominis, Huh-7", "how_it_was_run": "(§2)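 Stable Con1 GT1b bicistronic luciferase replicon in Huh-7 cells, 8000 cells/well. Test compound and a marketed DAA or clemizole added alone or together at varied concentrations, 0.5% DMSO final. 72 h at 37°C, then luciferase read with Bright-Glo. Inhibition expressed as % of untreated control, with cytotoxicity run in parallel. CI and DRI derived by the Chou–Talalay median-effect method.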"}, "Hepatitis C virus [3]": {"tested_on": "Hepatitis C virus", "assay": "Antiviral activity against Hepatitis C virus genotype 1b Con 1 infected in human HuH7 cells at 20 nM after 72 hrs by luciferase assay in presence of 15 uM clemizole", "type": "functional, Hepacivirus hominis, Huh-7", "how_it_was_run": "as §1"}, "Hepatitis C virus [4]": {"tested_on": "Hepatitis C virus", "assay": "Antiviral activity against Hepatitis C virus genotype 1b Con 1 infected in human HuH7 cells at 20 nM after 72 hrs by luciferase assay in presence of 12 nM simeprevir", "type": "functional, Hepacivirus hominis, Huh-7", "how_it_was_run": "as §2"}, "Hepatitis C virus [5]": {"tested_on": "Hepatitis C virus", "assay": "Antiviral activity against Hepatitis C virus genotype 1b Con 1 infected in human HuH7 cells at 40 nM after 72 hrs by luciferase assay in presence of 0.16 nM daclatasvir", "type": "functional, Hepacivirus hominis, Huh-7", "how_it_was_run": "as §1"}, "Hepatitis C virus [6]": {"tested_on": "Hepatitis C virus", "assay": "Antiviral activity against Hepatitis C virus genotype 1b Con 1 infected in human HuH7 cells at 40 nM after 72 hrs by luciferase assay in presence of 240 nM sofobuvir", "type": "functional, Hepacivirus hominis, Huh-7", "how_it_was_run": "as §1"}, "Hepatitis C virus [7]": {"tested_on": "Hepatitis C virus", "assay": "Antiviral activity against Hepatitis C virus genotype 1b harboring M423I NS5B (thumb 2) mutation transfected in human HuH7 cells after 72 hrs by luciferase assay", "type": "functional, cell-based, Hepacivirus hominis", "conditions": "Huh-7, 72 h", "how_it_was_run": "(§3)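 Huh-7 cells were transiently electroporated with genotype 1b replicon RNA carrying the specified mutation and plated at 10000 cells/well. Compounds were added at 0.5% DMSO final for 72 h at 37°C. Read-out was Bright-Glo luciferase. EC50 is the mean of two independent runs within 2-fold of each other. A reference drug EC50 was measured alongside each mutant replicon to validate it.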"}, "Hepatitis C virus [8]": {"tested_on": "Hepatitis C virus", "assay": "Antiviral activity against Hepatitis C virus genotype 1b Con 1 infected in human HuH7 cells at 5 nM after 72 hrs by luciferase assay in presence of 0.04 nM daclatasvir", "type": "functional, Hepacivirus hominis, Huh-7", "how_it_was_run": "as §1"}, "Hepatitis C virus [9]": {"tested_on": "Hepatitis C virus", "assay": "Antiviral activity against Hepatitis C virus genotype 1b Con 1 infected in human HuH7 cells at 20 nM after 72 hrs by luciferase assay in presence of 5 uM clemizole", "type": "functional, Hepacivirus hominis, Huh-7", "how_it_was_run": "as §1"}, "Hepatitis C virus [10]": {"tested_on": "Hepatitis C virus", "assay": "Antiviral activity against Hepatitis C virus genotype 1b Con 1 infected in human HuH7 cells at 80 nM after 72 hrs by luciferase assay in presence of 30 nM sofobuvir", "type": "functional, Hepacivirus hominis, Huh-7", "how_it_was_run": "as §1"}, "Hepatitis C virus [11]": {"tested_on": "Hepatitis C virus", "assay": "Antiviral activity against Hepatitis C virus genotype 1b Con 1 infected in human HuH7 cells at 160 nM after 72 hrs by luciferase assay in presence of 7.5 uM clemizole", "type": "functional, Hepacivirus hominis, Huh-7", "how_it_was_run": "as §2"}, "Hepatitis C virus [12]": {"tested_on": "Hepatitis C virus", "assay": "Antiviral activity against Hepatitis C virus genotype 1b Con 1 infected in human HuH7 cells at 10 nM after 72 hrs by luciferase assay in presence of 20 uM clemizole", "type": "functional, Hepacivirus hominis, Huh-7", "how_it_was_run": "as §2"}, "Hepatitis C virus [13]": {"tested_on": "Hepatitis C virus", "assay": "Antiviral activity against Hepatitis C virus genotype 1b Con 1 infected in human HuH7 cells at 2.5 nM after 72 hrs by luciferase assay in presence of 3 nM simeprevir", "type": "functional, Hepacivirus hominis, Huh-7", "how_it_was_run": "as §2"}, "Hepatitis C virus [14]": {"tested_on": "Hepatitis C virus", "assay": "Antiviral activity against Hepatitis C virus genotype 1b Con 1 infected in human HuH7 cells at 160 nM after 72 hrs by luciferase assay in presence of 0.04 nM daclatasvir", "type": "functional, Hepacivirus hominis, Huh-7", "how_it_was_run": "as §2"}, "Hepatitis C virus [15]": {"tested_on": "Hepatitis C virus", "assay": "Antiviral activity against Hepatitis C virus genotype 1b Con 1 infected in human HuH7 cells at 5 nM after 72 hrs by luciferase assay in presence of 24 nM simeprevir", "type": "functional, Hepacivirus hominis, Huh-7", "how_it_was_run": "as §1"}, "Hepatitis C virus [16]": {"tested_on": "Hepatitis C virus", "assay": "Antiviral activity against Hepatitis C virus genotype 1b Con 1 infected in human HuH7 cells at 160 nM after 72 hrs by luciferase assay in presence of 12 nM simeprevir", "type": "functional, Hepacivirus hominis, Huh-7", "how_it_was_run": "as §2"}, "Hepatitis C virus [17]": {"tested_on": "Hepatitis C virus", "assay": "Antiviral activity against Hepatitis C virus genotype 1b Con 1 infected in human HuH7 cells at 5 nM after 72 hrs by luciferase assay in presence of 0.08 nM daclatasvir", "type": "functional, Hepacivirus hominis, Huh-7", "how_it_was_run": "as §1"}, "Hepatitis C virus [18]": {"tested_on": "Hepatitis C virus", "assay": "Antiviral activity against Hepatitis C virus genotype 1b Con 1 infected in human HuH7 cells at 20 nM after 72 hrs by luciferase assay in presence of 0.16 nM daclatasvir", "type": "functional, Hepacivirus hominis, Huh-7", "how_it_was_run": "as §2"}, "Hepatitis C virus [19]": {"tested_on": "Hepatitis C virus", "assay": "Antiviral activity against Hepatitis C virus genotype 1b Con 1 infected in human HuH7 cells at 160 nM after 72 hrs by luciferase assay in presence of 0.16 nM daclatasvir", "type": "functional, Hepacivirus hominis, Huh-7", "how_it_was_run": "as §2"}, "Hepatitis C virus [20]": {"tested_on": "Hepatitis C virus", "assay": "Antiviral activity against Hepatitis C virus genotype 1b Con 1 infected in human HuH7 cells at 20 nM after 72 hrs by luciferase assay in presence of 0.04 nM daclatasvir", "type": "functional, Hepacivirus hominis, Huh-7", "how_it_was_run": "as §2"}, "Hepatitis C virus [21]": {"tested_on": "Hepatitis C virus", "assay": "Antiviral activity against Hepatitis C virus genotype 1b harboring P495A NS5B (thumb 1) mutation transfected in human HuH7 cells after 72 hrs by luciferase assay", "type": "functional, cell-based, Hepacivirus hominis", "conditions": "Huh-7, 72 h", "how_it_was_run": "as §3"}, "Hepatitis C virus [22]": {"tested_on": "Hepatitis C virus", "assay": "Antiviral activity against Hepatitis C virus genotype 1b Con 1 infected in human HuH7 cells at 5 nM after 72 hrs by luciferase assay in presence of 7.5 uM clemizole", "type": "functional, Hepacivirus hominis, Huh-7", "how_it_was_run": "as §1"}, "Hepatitis C virus [23]": {"tested_on": "Hepatitis C virus", "assay": "Antiviral activity against Hepatitis C virus genotype 1b Con 1 infected in human HuH7 cells at 10 nM after 72 hrs by luciferase assay in presence of 6 nM simeprevir", "type": "functional, Hepacivirus hominis, Huh-7", "how_it_was_run": "as §2"}, "Hepatitis C virus [24]": {"tested_on": "Hepatitis C virus", "assay": "Antiviral activity against Hepatitis C virus genotype 1b harboring Y448H NS5B (palm) mutation transfected in human HuH7 cells after 72 hrs by luciferase assay", "type": "functional, cell-based, Hepacivirus hominis", "conditions": "Huh-7, 72 h", "how_it_was_run": "as §3"}, "[25]": {"assay": "Cytotoxicity against human HuH7 cells assessed as cell proliferation by cell titer assay", "type": "cell-based, Huh-7", "how_it_was_run": "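Huh-7 cells carrying GT1b Con1 bicistronic replicon seeded at 8000 cells/well; compound added at 0.5% DMSO final, 37°C for 72 h. Proliferation read with CellTiter-Fluor reagent per manufacturer; CC50 fitted from concentration-response, average of at least two independent determinations.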"}}, "data": [{"smiles": "O=C(c1nc2scc(C3CC3)n2c1Cl)N1CCN(C2CCCC2)C(=O)C1", "values": [{"measurement": "CI", "setting": "Hepatitis C virus [1]", "result": 0.57}, {"measurement": "CI", "setting": "Hepatitis C virus [2]", "result": 1.45}, {"measurement": "CI", "setting": "Hepatitis C virus [3]", "result": 0.79}, {"measurement": "CI", "setting": "Hepatitis C virus [4]", "result": 0.64}, {"measurement": "CI", "setting": "Hepatitis C virus [5]", "result": 0.64}, {"measurement": "CI", "setting": "Hepatitis C virus [6]", "result": 0.41}, {"measurement": "EC50", "setting": "Hepatitis C virus [7]", "result": 9, "unit": "nM"}, {"measurement": "CI", "setting": "Hepatitis C virus [8]", "result": 0.89}, {"measurement": "CI", "setting": "Hepatitis C virus [9]", "result": 0.94}, {"measurement": "CI", "setting": "Hepatitis C virus [10]", "result": 0.91}, {"measurement": "CI", "setting": "Hepatitis C virus [11]", "result": 1.17}, {"measurement": "CI", "setting": "Hepatitis C virus [12]", "result": 1.16}, {"measurement": "CI", "setting": "Hepatitis C virus [13]", "result": 1.26}, {"measurement": "CI", "setting": "Hepatitis C virus [14]", "result": 0.42}, {"measurement": "CI", "setting": "Hepatitis C virus [15]", "result": 1.31}, {"measurement": "CI", "setting": "Hepatitis C virus [16]", "result": 0.47}, {"measurement": "CI", "setting": "Hepatitis C virus [17]", "result": 0.66}, {"measurement": "CI", "setting": "Hepatitis C virus [18]", "result": 0.69}, {"measurement": "CI", "setting": "Hepatitis C virus [19]", "result": 0.65}, {"measurement": "CI", "setting": "Hepatitis C virus [20]", "result": 0.69}, {"measurement": "EC50", "setting": "Hepatitis C virus [21]", "result": 10, "unit": "nM"}, {"measurement": "CI", "setting": "Hepatitis C virus [22]", "result": 0.6}, {"measurement": "CI", "setting": "Hepatitis C virus [23]", "result": 0.54}, {"measurement": "EC50", "setting": "Hepatitis C virus [24]", "result": 8, "unit": "nM"}, {"measurement": "CC50", "setting": "[25]", "result": "> 10", "unit": "µM"}]}]}
